The text below walks through data of paper PMC3756293 (Translational Psychiatry, 2013).

Data set [1] in a line: CSF pharmacokinetics of ABT-384 and acid metabolite after five daily doses. As to conditions: for CSF levels as percent of the free plasma levels / CSF levels as percent of the total plasma levels: 1-50 mg QD for 5 days; for CSF/free plasma exposure ratio: across the dose range tested (1-50 mg QD). Format: in vivo, human. In a few lines: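 Two subjects received 50 mg QD for 5 days. CSF was drawn by catheter before dosing, every 30 min for 8 h, and at 9, 12, 16 and 24 h. Other subjects were sampled hourly during the D4 cortisol infusions plus set post-dose times. Parent and acid metabolite were measured by validated HPLC–MS with D6 stable-label internal standards, injected directly without online solid-phase extraction.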

The nature of data set [2]: Plasma pharmacokinetics of ABT-384 and metabolites after five daily doses. Type of data set: in vivo, human.
For data set [3] the following is noted: 1 mg ABT-384 QD for 7 days; cited from earlier work.
A short description of data set [4]: Safety and tolerability in the clinical study. Type of data set: in vivo, human. A digest of the protocol:
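This open-label, single-site multiple-dose study ran 1–50 mg QD for 5 days. Subjects were confined from Day −1 until at least 48 h after CSF catheter removal, and adverse events were recorded until 30 days after the last dose.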

The target in data set [5] is T1, 11-beta-hydroxysteroid dehydrogenase type 1 (HSD-1) (Homo sapiens, UniProt P28845). Type of data set: in vivo. In a few lines:
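During primed continuous D4 cortisol infusions after five daily doses, plasma was collected hourly. Labeled cortisol and cortisone were measured by mass spectrometry, and the plasma D3 cortisol/D3 cortisone ratio served as a measure of total-body HSD-1 activity.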

The nature of data set [6]: Preclinical tissue distribution, liver relative to plasma. To be noted: rats; data on file. Format: in vivo.
For data set [7], the target named is T1, 11-beta-hydroxysteroid dehydrogenase type 1 (HSD-1). To be noted: cited from earlier work.
For data set [8] the following is noted: daily doses up to 100 mg, healthy volunteers and elderly subjects; cited from earlier work.
Another data set concerns the target HSD-1 (Homo sapiens, UniProt P28845). As to the kind of experiment: HSD-1 binding and dissociation kinetics in vitro. To be noted: data on file.
The target of data set [9] is T1, 11-beta-hydroxysteroid dehydrogenase type 1 (HSD-1). Format: in vivo. As to conditions: regimens of 1-50 mg ABT-384 QD for 5 days, spot urine.
Data set [10] shares this target. Format: in vivo. The source holds these as a separate data set.
The target is the same in data set [11]. As to the kind of experiment: Peripheral HSD-1 inhibition: 1-. Format: in vivo. A digest of the protocol:
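Plasma was sampled hourly during two 8 h D4 cortisol infusions on Days 5–6, after 5 days of once-daily dosing. Inhibition = 1 − (plasma D3 cortisol/plasma D4 cortisol), where 1 approximates the steady-state ratio seen in untreated control subjects. Values are given per time point across both infusions (16 time points).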

A short description of data set [12]: Preclinical tissue distribution, liver relative to plasma. Type of data set: in vivo. As to conditions: monkeys; data on file.
Setting [13] is: 1-50 mg ABT-384 QD for 5 days, healthy men.

“Also recorded” adds a separate entry of the source. Read-outs that look alike come from different tables or passages of the source. Bounds are passed on as bounds.

T1 sequence (P28845 whole entry, the tested form may be a part): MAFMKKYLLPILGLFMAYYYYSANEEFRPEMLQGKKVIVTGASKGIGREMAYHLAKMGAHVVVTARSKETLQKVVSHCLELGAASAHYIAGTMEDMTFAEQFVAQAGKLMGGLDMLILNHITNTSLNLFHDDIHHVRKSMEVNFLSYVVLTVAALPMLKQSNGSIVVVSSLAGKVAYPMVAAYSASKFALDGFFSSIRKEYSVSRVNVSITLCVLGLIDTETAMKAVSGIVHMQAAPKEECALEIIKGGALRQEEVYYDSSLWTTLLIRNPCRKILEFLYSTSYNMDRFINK
Sequence of HSD-1 (P28845 whole entry): as the sequence (P28845 whole entry, the tested form may be a part) above

For the compound `O=C(O)C(O)(c1cccs1)c1cccs1` [Acid Metabolite], in data set [1], the “CSF levels as percent of the free plasma levels” value is reported as 110–150%, the “CSF levels as percent of the total plasma levels” value is 3–4% and the “CSF/free plasma exposure ratio” value was “greater than 1”. Moreover, in data set [1] (CSF), the “mean acid metabolite/parent AUC0-24 ratio in CSF” value was 70–90% and the “mean acid metabolite/parent Cmax ratio in CSF” value is on record as approximately 40%. For the same compound, in [2] (plasma), the “mean acid metabolite/parent AUC0-24 ratio in plasma” value was less than 20% and the “mean acid metabolite/parent Cmax ratio in plasma” value is less than 10%. For the same compound, the “mean metabolite/parent Cmax ratio” value in data set [2] (plasma, 1-50 mg QD for 5 days) is on record as 6–9%. Further, the “mean plasma Cmax” value in [3] is 0.31 ng/mL.
`CC(C)(C(=O)NC1C2CC3CC1CC(C(N)=O)(C3)C2)N1CCN(c2ccc(C(F)(F)F)cn2)CC1` (centres unmarked) [ABT-384]: the “adrenocorticotropic hormone or cortisol values above normal” value in data set [4] (setting [13]) is listed as “No subject showed adrenocorticotropic hormone or cortisol values above normal”. Further, the “changes of clinical laboratory tests, vital signs or electrocardiography parameters” value in data set [4] (setting [13]) was “No clinically significant changes”. For the same compound, in data set [4] (setting [13]), the “deaths, serious adverse events, discontinuations due to adverse events” value is “No deaths, other serious adverse events or discontinuations due to adverse events occurred”. The tolerability result is “well tolerated” in data set [4] (regimens of 1-50 mg ABT-384 QD for 5 days) and “generally well tolerated” in data set [8]. Further, the “peripheral HSD-1 inhibition” value in data set [5] (1 mg QD, each hour from 33 to 40 h after the last dose) is recorded as 81–87%; in [5] (ABT-384 1 mg daily, five daily doses, up to 40 h after last dose), not below 81%; in [5] (ABT-384 regimens ⩾2 mg daily, five daily doses, up to 40 h after last dose), not below 88%; in data set [11] (1 mg regimen, at 40 h after the last dose) it was approximately 86%; in [11] (1 mg regimen, each of eight time points up to 8 h after the last dose), approximately 90%; in [11] (2, 10 and 50 mg QD, each of 16 time points up to 40 h after the last dose), 91–93%. Moreover, the “HSD-1 inhibition predicted from plasma Cmax” value in [5] (plasma Cmax ~2 ng ml^−1, assuming reversible inhibition, in the absence of preferential tissue distribution) was approximately 60%. In addition, the “distribution to the liver relative to the plasma” value in data set [6] and in [12] was “preferentially distributes to the liver” in each case. The “decrease of ratio of urine cortisol metabolites to cortisone metabolite” value in data set [7] (1-100 mg ABT-384 QD for 7 days, 24-h urine collection) is 87–97%. In addition, the “hepatic HSD-1 inhibition” value is on record as “fully inhibited hepatic HSD-1; also recorded: full hepatic HSD-1 inhibition for 24 h” in data set [7] (regimens from 1 mg daily (1 mg QD for 7 days)) and “full hepatic HSD-1 inhibition” in data set [9]. For the same compound, the “binding to and dissociation from HSD-1” value on HSD-1 is “rapid binding to, and very slow dissociation from; also recorded: rapid binding, slow dissociation kinetics”. The “CSF levels as percent of the free plasma levels” value in data set [1] is given as 10–50%. For the same compound, in data set [1], the “CSF levels as percent of the total plasma levels” value is 0.3–1%. Besides, the “CSF/free plasma exposure ratio” value in [1] was “less than 0.5”. Further, the “time to peak levels in the CSF” value in data set [1] (after last dose on Day 5) lay within 2.5 to 5 h. In addition, the “CNS HSD-1 inhibition (CNS formation of D3 cortisol)” value in data set [10] (1 mg ABT-384 QD for 5 days) is given as “partial but substantial CNS HSD-1 inhibition; also recorded: Reduced CNS D3 cortisol formation”; in data set [10] (2-50 mg ABT-384 QD for 5 days, through 40 h after the last dose) it was “full CNS HSD-1 inhibition; also recorded: essentially complete CNS HSD-1 inhibition; also recorded: Complete blockade of D3 cortisol formation in the CNS”. For the same compound, the “intrinsic CSF D3 cortisol compared with the level attained in the absence of study drug” value in data set [10] (1 mg regimen, hours 4-8 of each D4 cortisol infusion) is “approximately two- to three-fold lower”. The “minimum daily dose to achieve full CNS HSD-1 inhibition” value in data set [10] (QD dosing) is given as not above 2 mg. The “time to peak levels in the plasma” value in data set [2] (after last dose on Day 5, 1-50 mg QD) is 1.5 to 3 h. In [2] (man), the “plasma Cmax at which full peripheral HSD-1 inhibition was observed” value is approximately 2 ng/mL. Besides, the “mean plasma Cmax” value in data set [3] is 9.41 ng/mL.
